Drawing on ChEMBL document CHEMBL1777755, “A new iridoid and effect on the rat aortic vascular smooth muscle cell proliferation of isolated compounds from Buddleja officinalis” (Bioorg Med Chem Lett, 2011), this text covers Activity and inhibition for 20 molecules.

In general, inhibition refers to the percentage by which the read-out fell short of the control. Low values mean little suppression, high ones strong suppression.

Data set [1] has as its system VSMC. As to the kind of experiment: Antiproliferative activity against PDGF-BB-induced rat VSMC proliferation after 24 hrs by WST1 (CCK-8) assay. It is filed as functional. Put shortly: (§1)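 Rat aortic VSMCs were seeded at 4 × 10^4 cells/well and grown 48 h in DMEM with 10% FBS. They were then held 24 h in serum-free medium with compounds (0–50 µM), then stimulated 24 h. The methods footnote gives the stimulus as 5% FBS; the figure legends give 25 ng/mL PDGF-BB. WST-1 was added at 22 h for 2 h, and OD read at 450 nm. AG1295 (1 µM) served as positive control; mean ± SD, n = 4.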

Data set [2] can be described thus: Cytotoxicity against PDGF-BB-induced rat VSMC at 50 uM.
Data set [3] concerns VSMC. Kind of data set: (§2) Antiproliferative activity against PDGF-BB-induced rat VSMC proliferation at 10 uM after 24 hrs by WST1 (CCK-8) assay. It is filed as functional. Put shortly:
as §1
On the technique in general: Formazan colour is commonly taken as a measure of viable cells.

The subject of data set [4] is VSMC. As to the kind of experiment: (§3) Antiproliferative activity against PDGF-BB-induced rat VSMC proliferation at 50 uM after 24 hrs by WST1 (CCK-8) assay. Format: functional. Put shortly:
as §1

A short description of data set [5]: Antiproliferative activity against PDGF-BB-induced rat VSMC proliferation at 30 uM after 24 hrs by WST1 (CCK-8) assay. Format: functional. The method in brief:
as §1

Data set [6] in a line: as §2. Format: functional. The method in brief: as §1
Data set [7] can be described thus: as §3. It is filed as functional. The method in brief:
as §1

The source made the active and inactive calls. No cut-off for these calls is given here.

In the case of `COc1cc(C(=O)O[C@@H]2C[C@](C)(O)[C@H]3[C@H](O[C@@H]4O[C@H](CO)[C@@H](O)[C@H](O)[C@H]4O)OC=C[C@H]32)ccc1O`, the Activity entry in the data set with VSMC [1] is “Dose-dependent effect”; in data set [2], “Non-toxic”. Besides, the result in the data set with VSMC [3] was inactive. In the data set with VSMC [4], the result was Active.
With `C[C@@H]1O[C@@H](OC[C@H]2O[C@@H](OCCc3ccc(O)c(O)c3)[C@H](O)[C@@H](O[C@@H]3O[C@@H](C)[C@H](O)[C@@H](O)[C@H]3O)[C@@H]2OC(=O)/C=C/c2ccc(O)c(O)c2)[C@H](O)[C@H](O)[C@H]1O`, the result with VSMC [4] was inactive.
For the molecule `C[C@@H]1O[C@@H](O[C@@H]2[C@@H](O)[C@H](OCCc3ccc(O)c(O)c3)O[C@H](CO)[C@H]2O)[C@H](O)[C@H](O)[C@H]1O`, in the data set on VSMC [4], the outcome was inactive.
On the same count and under the same terms, the same measure for `C[C@@H]1O[C@@H](O[C@@H]2[C@@H](O)[C@H](OCCc3ccc(O)c(O)c3)O[C@H](CO)[C@H]2OC(=O)/C=C/c2ccc(O)c(O)c2)[C@H](O)[C@H](O)[C@H]1O`: “inactive”; for `C[C@H]1O[C@H](O[C@@H]2[C@@H](O)[C@H](OCCc3ccc(O)c(O)c3)O[C@H](CO[C@H]3O[C@@H](CO)[C@H](O)[C@@H](O)[C@@H]3O)[C@H]2OC(=O)/C=C/c2ccc(O)c(O)c2)[C@@H](O)[C@@H](O)[C@@H]1O`: “inactive”.
The same measure, in the same setting: next, `OC[C@H]1O[C@@H](OCCc2ccc(O)cc2)[C@H](O)[C@@H](O)[C@@H]1O`: “inactive”; `OC[C@H]1O[C@@H](OCCc2ccccc2)[C@H](O)[C@@H](O)[C@@H]1O`: “inactive”.
For `COc1ccc(-c2cc(=O)c3c(O)cc(O[C@@H]4O[C@H](CO[C@@H]5O[C@@H](C)[C@H](O)[C@@H](O)[C@H]5O)[C@@H](O)[C@H](O)[C@H]4O)cc3o2)cc1` [ACACIIN], the results for the Activity result (with VSMC [1]; in data set [2]) were “Dose-dependent effect” and “Non-toxic”, respectively. For the same molecule, in data set [5], the inhibition at 30 µM is 21.2%. For the same molecule, in the data set with VSMC [3], the result was inactive. Also, in the data set on VSMC [4], the outcome was Active.
`O=c1cc(-c2ccc(O)cc2)oc2cc(O)cc(O)c12` [APIGENIN]: in data set [2], the Activity entry is reported as “Toxic”. For the same molecule, in the data set with VSMC [3], the outcome was inactive.
As to `C=C[C@](C)(O)CC/C=C(\C)CO[C@@H]1O[C@H](CO)[C@@H](O)[C@H](O)[C@H]1O` [BETULALBUSIDES A], the Activity entry with VSMC [1] is “Dose-dependent effect”; in data set [2], “Non-toxic”. For the same molecule, in the data set with VSMC [3], the result was inactive. In addition, the outcome in the data set on VSMC [4] was Active.
With `CO[C@@H]1C=C2[C@@H]3CC(C)(C)CC[C@]3(CO)[C@@H](O)C[C@@]2(C)[C@]2(C)CC[C@H]3[C@](C)(CO)[C@@H](O[C@@H]4O[C@H](C)[C@H](O)[C@H](O[C@@H]5O[C@H](CO)[C@@H](O[C@@H]6O[C@@H](C)[C@H](O)[C@@H](O)[C@H]6O)[C@H](O)[C@H]5O)[C@H]4O[C@@H]4O[C@H](CO)[C@@H](O)[C@H](O)[C@H]4O)CC[C@]3(C)[C@@H]12` [BUDDLEJASAPONIN IA], the Activity entry in data set [2] is “Toxic”.
Still for that read-out and setting: the same measure for `C[C@H]1O[C@@H](O[C@H]2CC[C@@]3(C)[C@@H](CC[C@]4(C)[C@@H]3C=C[C@]35OC[C@@]6(CCC(C)(C)C[C@H]63)[C@@H](O)C[C@]54C)[C@]2(C)CO)[C@H](O)[C@@H](O[C@@H]2O[C@H](CO)[C@@H](O)[C@H](O)[C@H]2O)[C@H]1O[C@@H]1OC[C@@H](O)[C@H](O)[C@H]1O` [BUDDLEJASAPONIN III]: “Toxic”.
On the same count and under the same terms, next, `CO[C@@H]1C=C2[C@@H]3CC(C)(C)CC[C@]3(OC)[C@@H](O)C[C@@]2(C)[C@]2(C)CC[C@H]3[C@](C)(CO)[C@@H](O[C@@H]4O[C@H](C)[C@H](O)[C@H](O[C@@H]5O[C@H](CO)[C@@H](O)[C@H](O)[C@H]5O)[C@H]4O[C@@H]4O[C@H](CO)[C@@H](O)[C@H](O)[C@H]4O)CC[C@]3(C)[C@@H]12` [BUDDLEJASAPONIN IVA]: “Toxic”.
In the case of `C[C@H]1O[C@@H](O[C@H]2CC[C@@]3(C)[C@@H](CC[C@]4(C)[C@@H]3C=C[C@]35OC[C@@]6(CCC(C)(C)C[C@H]63)[C@@H](O)C[C@]54C)[C@]2(C)CO)[C@H](O[C@@H]2O[C@H](CO)[C@@H](O)[C@H](O)[C@H]2O)[C@@H](O[C@@H]2O[C@H](CO)[C@@H](O)[C@H](O)[C@H]2O)[C@H]1O` [BUDDLEJASAPONIN IV], the Activity entry in data set [2] was “Toxic”.
The same measure, in the same setting: the same measure for `C[C@@H]1O[C@@H](O[C@H]2[C@H](O)[C@@H](O)[C@H](O[C@H]3[C@@H](O)[C@@H](C)O[C@@H](O[C@H]4CC[C@@]5(C)[C@@H](CC[C@]6(C)[C@@H]5C=C[C@]57OC[C@@]8(CCC(C)(C)C[C@H]85)[C@@H](O)C[C@]76C)[C@]4(C)CO)[C@@H]3O[C@@H]3O[C@H](CO)[C@@H](O)[C@H](O)[C@H]3O)O[C@@H]2CO)[C@H](O)[C@H](O)[C@H]1O` [BUDDLEJASAPONIN I]: “Toxic”.
As to `COc1ccc(/C=C/C(=O)O[C@@H]2[C@@H](OC(C)=O)[C@@H](O)[C@H](O[C@H]3[C@@H]4C=CO[C@@H](O[C@@H]5O[C@H](CO)[C@@H](O)[C@H](O)[C@H]5O)[C@@H]4[C@@]4(CO)O[C@@H]34)O[C@H]2C)cc1` [BUDDLEJOSIDE A4], the results for the Activity entry (in the data set on VSMC [1]; in data set [2]) were “Dose-dependent effect” and “Non-toxic”, respectively. In addition, the outcome with VSMC [3] was inactive. Besides, in the data set on VSMC [4], the result was Active.
Take `C[C@@H]1O[C@@H](OC[C@H]2O[C@@H](Oc3cc(O)c4c(=O)cc(-c5ccc(O)cc5)oc4c3)[C@H](O)[C@@H](O)[C@@H]2O)[C@H](O)[C@H](O)[C@H]1O` [ISORHOIFOLIN]: the Activity result is “Dose-dependent effect” in the data set with VSMC [1] and “Non-toxic” in data set [2]. This molecule displayed an inhibition at 30 µM in data set [5] of 22.6%. Besides, the outcome in the data set on VSMC [3] was inactive. Also, the result in the data set on VSMC [4] was Active.
Take `CO[C@H]1[C@@H]2C=CO[C@@H](O[C@@H]3O[C@H](CO)[C@@H](O)[C@H](O)[C@H]3O)[C@@H]2[C@@]2(CO)O[C@@H]12` [METHYLCATALPOL]: the values for the Activity entry (in the data set with VSMC [1]; in data set [2]) were “Dose-dependent effect” and “Non-toxic”, respectively. Besides, the result with VSMC [4] was Active.
`CO[C@H]1[C@@H]2C[C@@H]3OC[C@](O)([C@H]2[C@H](O[C@@H]2O[C@H](CO)[C@@H](O)[C@H](O)[C@H]2O)O3)[C@@H]1O` [METHYLSCUTELLOSIDE]: the Activity result in the data set with VSMC [1] is “Dose-dependent effect”; in data set [2], “Non-toxic”. Also, in data set [5], the inhibition at 30 µM amounted to 42%. This molecule also came in with an inhibition at 10 µM in data set [6] of 39.1%. For the same molecule, the inhibition at 50 µM in data set [7] came to 79.6%.
In the case of `CO[C@@H]1C=C2[C@@H]3CC(C)(C)CC[C@]3(CO)CC[C@@]2(C)[C@]2(C)CC[C@H]3[C@](C)(CO)[C@@H](O[C@@H]4O[C@H](C)[C@H](O)[C@H](O[C@@H]5O[C@H](CO)[C@@H](O[C@@H]6O[C@@H](C)[C@H](O)[C@@H](O)[C@H]6O)[C@H](O)[C@H]5O)[C@H]4O[C@@H]4O[C@H](CO)[C@@H](O)[C@H](O)[C@H]4O)CC[C@]3(C)[C@@H]12` [MIMENGOSIDE B], the Activity result in data set [2] was “Toxic”.
